Measured values: ChEMBL document CHEMBL1151977, “Antiviral constituents against respiratory viruses from Mikania micrantha” (J Nat Prod, 2009)

How the values were obtained:
[1] = Cytotoxicity against human Hep2 cells; type: cell-based, HEp-2; conditions: read-out: TC50 (the source's name)
Influenza A virus = assay: Antiviral activity against Influenza A virus infected in MDCK cells assessed as inhibition of virus-induced cytopathogenic effect by plaque reduction assay; type: functional, organism-based
[2] = Therapeutic index, ratio of TC50 for MDCK cells to IC50 for Influenza A virus infected in MDCK cells; type: cell-based; conditions: dog, read-out: TI
Procedure, shortened: (§1)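 Antiviral IC50 came from a virus-induced cytopathic effect reduction assay in infected cells. Therapeutic index was calculated as TC50 divided by IC50.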

Human respirovirus 3 = assay: Antiviral activity against Parainfluenza virus type 3 infected in human Hep2 cells assessed as inhibition of virus-induced cytopathogenic effect by plaque reduction assay; type: functional, organism-based; conditions: Human respirovirus 3, HEp-2
[3] = Cytotoxicity against MDCK cells; type: cell-based, Canis lupus familiaris; conditions: dog, read-out: TC50 (the source's name)
[4] = Therapeutic index, ratio of TC50 for human Hep2 cells to IC50 for Parainfluenza virus type 3 infected in human Hep2 cells; type: cell-based, HEp-2; conditions: read-out: TI; procedure, shortened: as §1
[5] = Therapeutic index, ratio of TC50 for human Hep2 cells to IC50 for Respiratory syncytial virus infected in human Hep2 cells; type: cell-based, HEp-2; conditions: read-out: TI; procedure, shortened: as §1
[6] = system: Respiratory syncytial virus; assay: Antiviral activity against Respiratory syncytial virus infected in human Hep2 cells assessed as inhibition of virus-induced cytopathogenic effect by plaque reduction assay; type: functional, organism-based; conditions: HEp-2

Structure (SMILES) | CC50 [1] | IC50 (Influenza A virus) | selectivity ratio [2] | IC50 (Human respirovirus 3) | CC50 [3] | selectivity ratio [4] | selectivity ratio [5] | IC50 [6]
CC(C)[C@@H](C)/C=C/[C@@H](C)[C@H]1CC[C@H]2C3=CC[C@H]4C[C@@H](O)CC[C@]4(C)[C@H]3CC[C@]12C | 303 µM | 202 µM | 2 | 50.5 µM | 405 µM | 6 | 6 | 50.5 µM
CC(=O)O[C@H]1C[C@@H]2O[C@@]2(C)C[C@@H]2OC(=O)[C@H](C)[C@H]2[C@H]2C=C1C(=O)O2 | 186 µM | 186 µM | 1 | 186 µM | 186 µM | 1 | 3 | 61.9 µM
COc1ccc(-c2oc3cc(OC)c(OC)c(O)c3c(=O)c2OS(=O)(=O)O)cc1 | 472 µM | 79 µM | 3 | 19.7 µM | 237 µM | 24 | 6 | 79 µM
C[C@H]1C(=O)O[C@H]2C[C@]3(C)O[C@H]3CCC3=C[C@@H](OC3=O)[C@@H]21 | 600 µM | > 360 µM | < 1.7 | 37.4 µM | 600 µM | 16 | 16 | 37.4 µM
C[C@H]1C(=O)O[C@H]2C[C@]3(C)O[C@H]3[C@@H]3O[C@@H]3C3=C[C@@H](OC3=O)[C@@H]21 [DIHYDROMIKANOLIDE] | 214 µM | 143 µM | 1.5 | 143 µM | 214 µM | 1.5 | 1.5 | 143 µM
COc1ccc(-c2oc3cc(OC)c(OC)c(O)c3c(=O)c2O)cc1 [MIKANIN] | 83.1 µM | 167 µM | 3 | 41.6 µM | 500 µM | 2 | 1.5 | 55.5 µM
NC(=O)c1ncn([C@@H]2O[C@H](CO)[C@@H](O)[C@H]2O)n1 [RIBAVIRIN] | – | 42.6 µM | – | 10.7 µM | > 256 µM | – | – | 10.7 µM
